pEC50: −log10 of the molar value.

Test [1] in a line: Selectivity is the ratio between IC50 values of [3H]CTOP and [3H][p-Cl-phe4]-DPDPE. Put shortly: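 Brain membranes were homogenised in 50 mM Tris-HCl pH 7.4, pelleted at 48000g, and preincubated at 25 °C for 30 min to strip endogenous peptides. Buffer contained BSA, bestatin, bacitracin, captopril and toluenesulfonyl fluoride. δ radioligand was [3H][D-Pen2,p-Cl-Phe4,D-Pen5]enkephalin 0.75 nM; μ was [3H]CTOP 0.5 nM. Ten concentrations over 800-fold, in duplicate. Nonspecific binding used 10 μM naltrexone. Incubated 25 °C for 3 h, then filtered and counted.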

Test [2] has as its target Delta-type opioid receptor (Mus musculus, UniProt P32300). In words: Effective concentration was measured towards delta opioid receptor using mouse vas deferens(MVD, delta) bioassay in vitro. Put shortly: (§1)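 Electrically stimulated MVD (male ICR mice, 25–30 g) and GPI longitudinal muscle-myenteric plexus (male Hartley guinea pigs, 150–400 g) in 37 °C oxygenated Krebs, magnesium-free for MVD. Tension 1 g (MVD 0.5 g); stimulation 0.1 Hz, 0.4-ms pulses (MVD 2.0 ms), supramaximal voltage.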

The target in test [3] is Opioid receptors; mu & delta (Homo sapiens) (UniProt P41143+P35372). As to the kind of experiment: Selectivity is the ratio between EC50 values GPI(mu) and MVD(delta). It counts as protein assay. The gist of the method:
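Electrically stimulated MVD (male ICR mice, 25–30 g) and GPI longitudinal muscle-myenteric plexus (male Hartley guinea pigs, 150–400 g) in 37 °C oxygenated Krebs, magnesium-free for MVD. Tension 1 g (MVD 0.5 g); stimulation 0.1 Hz, 0.4-ms pulses (MVD 2.0 ms), supramaximal voltage. Agonist applied 3 min; percent inhibition of contraction height.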

The target of the next test is Mu-type opioid receptor (Cavia porcellus, UniProt P97266). In words: Effective concentration was measured towards mu opioid receptor using guinea pig ileum (GPI, mu) bioassay in vitro. Format: tissue-based. Put shortly: as §1
Chain of Mu-type opioid receptor (P97266 whole entry): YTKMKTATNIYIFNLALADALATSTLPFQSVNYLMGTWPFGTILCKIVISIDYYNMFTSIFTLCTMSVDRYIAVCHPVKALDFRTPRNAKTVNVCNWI

Chain of Delta-type opioid receptor (P32300 whole entry): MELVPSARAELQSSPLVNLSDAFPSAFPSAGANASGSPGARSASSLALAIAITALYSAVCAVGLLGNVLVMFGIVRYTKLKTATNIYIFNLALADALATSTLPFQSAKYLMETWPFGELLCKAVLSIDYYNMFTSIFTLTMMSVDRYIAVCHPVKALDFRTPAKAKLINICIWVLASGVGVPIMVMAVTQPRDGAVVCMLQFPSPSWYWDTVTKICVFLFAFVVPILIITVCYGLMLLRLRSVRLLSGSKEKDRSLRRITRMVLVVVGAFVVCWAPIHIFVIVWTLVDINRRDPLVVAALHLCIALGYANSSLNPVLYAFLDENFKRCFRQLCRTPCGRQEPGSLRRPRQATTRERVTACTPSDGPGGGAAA
Chain of Opioid receptors; mu & delta (Homo sapiens) (P35372 whole entry, looked up): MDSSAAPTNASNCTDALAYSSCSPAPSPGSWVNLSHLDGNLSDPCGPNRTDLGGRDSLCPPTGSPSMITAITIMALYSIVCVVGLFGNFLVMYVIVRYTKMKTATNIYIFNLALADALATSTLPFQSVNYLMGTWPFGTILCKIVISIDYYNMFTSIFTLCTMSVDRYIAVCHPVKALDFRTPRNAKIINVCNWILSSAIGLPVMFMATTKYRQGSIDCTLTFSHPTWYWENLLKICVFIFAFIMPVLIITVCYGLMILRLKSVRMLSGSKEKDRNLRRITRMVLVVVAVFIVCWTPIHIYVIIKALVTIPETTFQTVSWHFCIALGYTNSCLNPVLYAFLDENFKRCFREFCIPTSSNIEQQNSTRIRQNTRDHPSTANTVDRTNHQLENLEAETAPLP
Chain of Opioid receptors; mu & delta (Homo sapiens) (P41143 whole entry, looked up): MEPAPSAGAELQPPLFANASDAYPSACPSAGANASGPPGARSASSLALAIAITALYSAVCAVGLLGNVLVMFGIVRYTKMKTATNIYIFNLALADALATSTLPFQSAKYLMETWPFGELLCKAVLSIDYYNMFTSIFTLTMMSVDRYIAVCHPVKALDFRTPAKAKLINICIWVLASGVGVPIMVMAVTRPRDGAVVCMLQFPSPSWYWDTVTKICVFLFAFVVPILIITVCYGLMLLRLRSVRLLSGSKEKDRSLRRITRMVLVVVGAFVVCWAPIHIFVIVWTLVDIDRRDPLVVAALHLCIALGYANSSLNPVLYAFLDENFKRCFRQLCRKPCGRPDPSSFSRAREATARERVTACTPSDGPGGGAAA

On to `Cc1cc(O)cc(C)c1[C@H](C)[C@H](N)C(=O)N[C@H]1C(=O)NCC(=O)N[C@@H](Cc2ccccc2)C(=O)N[C@@H](C(=O)O)C(C)(C)SSC1(C)C`, for which the Selectivity worked out at 3.4 in test [1] and 1.74 in test [3]. The pEC50 is 6.77 in test [2] and 6.53 at Mu-type opioid receptor.
The matching figures for `Cc1cc(O)cc(C)c1[C@H](C)[C@H](N)C(=O)N[C@H](C)C(=O)N[C@@H](Cc1ccccc1)C(=O)N[C@@H](CC(=O)O)C(=O)N[C@H](C(=O)N[C@H](C(=O)NCC(N)=O)C(C)C)C(C)C`: 5740, 5820, 9.18 and 5.42.

Usually pEC50 stands for the EC50 on a negative log10 scale, so that one unit is a factor of ten. Low readings indicate a large EC50, high ones a small EC50.

Source of the values: ChEMBL document CHEMBL1127739, “Newly discovered stereochemical requirements in the side-chain conformation of delta opioid agonists for recognizing opioid delta receptors” (J Med Chem, 1994).
